We go through twelve compounds from ChEMBL document CHEMBL4004865, “Synthesis, SAR and molecular docking study of novel non-β-lactam inhibitors of TEM type β-lactamase” (Bioorg Med Chem Lett, 2017).

The test system of experiment [1] is Escherichia coli. The experiment can be described thus: Inhibition of Escherichia coli beta-lactamase TEM-171 using CENTA as substrate at 100 uM by UV spectrophotometric method relative to control. In outline: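 Substrate and each inhibitor were tested at one fixed concentration. The initial rate V0 of substrate hydrolysis was recorded. The relative activity decrease (%) was calculated from V0 with inhibitor versus V0 of the enzyme-only control.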

The test system of experiment [2] is Escherichia coli. Description: Inhibition of Escherichia coli beta-lactamase TEM-171 assessed as initial hydrolysis rate of substrate CENTA at 100 uM by UV spectrophotometric method (reference value: 0.74 +/- 0.11 uM/s). In outline:
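TEM-171 β-lactamase at 10 nM. Substrate and each inhibitor were tested at one fixed concentration. The initial rate V0 of substrate hydrolysis was recorded. The relative activity decrease (%) was calculated from V0 with inhibitor versus V0 of the enzyme-only control.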

Each structure is given as a SMILES string.

As usually defined, the inhibition is the percentage by which the read-out fell short of the control. Low values mean little suppression, high ones strong suppression. In the experiment on Escherichia coli [1], `O=C(O)CCCC(=O)Nc1ccc(Oc2ccc(Cl)cc2)cc1` registered an inhibition of 1.4%. For the same compound, in the experiment on Escherichia coli [2], the V0 is 0.73 µM/s.
The like results for `O=C(O)CCC(=O)Nc1ccc(Oc2ccc(Br)cc2)cc1` were, in that order, 28% and 0.53 µM/s.
With `O=C(O)C(=O)Nc1ccc(Oc2ccc(Cl)cc2Cl)cc1`, the inhibition with Escherichia coli [1] was 31%. Moreover, the V0 with Escherichia coli [2] worked out at 0.51 µM/s.
Regarding `O=C(O)CCCC(=O)Nc1ccc(Oc2ccccc2)cc1`, the inhibition in the experiment on Escherichia coli [1] worked out at 1.4%. The V0 in the experiment on Escherichia coli [2] was determined as 0.73 µM/s.
Take `O=C(O)CCCC(=O)Nc1ccc(Oc2ccc(Cl)cc2Cl)cc1`: the inhibition with Escherichia coli [1] came to 31%. For the same compound, the V0 in the experiment with Escherichia coli [2] amounted to 0.51 µM/s.
On to `O=C(O)CCC(=O)Nc1ccc(Oc2ccc(Cl)cc2Cl)cc1`, for which the inhibition in the experiment on Escherichia coli [1] amounted to 38%. Moreover, the V0 with Escherichia coli [2] was determined as 0.46 µM/s.
The like results for `O=C(O)CCC(=O)Nc1ccc(Oc2ccccc2)cc1` were, in that order, 1.4% and 0.73 µM/s.
For `O=C(O)c1ccc(NC(=S)Nc2ccc(Oc3ccccc3)cc2)cc1` the same measures were 20.3% and 0.59 µM/s.
In the case of `O=C(O)c1ccc(NC(=S)Nc2ccc(Oc3ccc(Cl)cc3Cl)cc2)cc1`, in the experiment with Escherichia coli [1], the inhibition came out at 50%. The V0 in the experiment on Escherichia coli [2] stood at 0.37 µM/s.
`O=C(O)CCC(=O)Nc1ccc(Oc2ccc(Cl)cc2)cc1` gave an inhibition in the experiment with Escherichia coli [1] of 5.4%. For the same compound, in the experiment with Escherichia coli [2], the V0 was 0.7 µM/s.
For `O=C(O)c1ccc(NC(=S)Nc2ccc(Oc3ccc(Cl)cc3)cc2)cc1` the same measures were 28.4% and 0.53 µM/s.
Consider `O=C(O)CCCC(=O)Nc1ccc(Oc2ccc(Br)cc2)cc1`, for which the V0 with Escherichia coli [2] amounted to 0.53 µM/s.
